What was measured:
Trypanosoma cruzi [1] = test: Trypanocidal activity against Trypanosoma cruzi Y trypomastigotes infected in mouse macrophage at 32 uM; type: functional
Summary of the method: (§1)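 Trypomastigotes were harvested from mouse macrophage cultures, about 2 × 10^6 parasites/mL, in RPMI 1640 in 96-well plates. Compounds were dissolved in DMSO and diluted in blood to final 2.0, 8.0 and 32.0 µM, with 1% DMSO. Plates were incubated at 4 °C, and percent lysis was read by MTT colorimetry, in triplicate. Negative control: infected blood plus DMSO.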

Trypanosoma cruzi [2] = test: Trypanocidal activity against Trypanosoma cruzi Y trypomastigotes infected in mouse macrophage at 2 uM; type: functional; summary of the method: as §1
Trypanosoma cruzi [3] = test: Trypanocidal activity against Trypanosoma cruzi Y trypomastigotes infected in mouse macrophage at 8 uM; type: functional; summary of the method: as §1
Trypanosoma cruzi [4] = test: Antitrypanosomal activity against Trypanosoma cruzi Y trypomastigotes infected in mouse macrophage; type: functional, organism-based; summary of the method: as §1
Trypanosoma cruzi [5] = test: Trypanocidal activity against Trypanosoma cruzi Y trypomastigotes infected in mouse macrophage at 250 ug/ml; type: functional, organism-based
Summary of the method: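 Positive-control wells had gentian violet at 250 µg/mL against trypomastigotes from mouse macrophage cultures, about 2 × 10^6 parasites/mL, in RPMI 1640 in blood. Incubation was at 4 °C, and percent lysis was measured by MTT colorimetric method, in triplicate.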

SMILES | IC50 (Trypanosoma cruzi [4]) [µM] | Activity (Trypanosoma cruzi [1]) [%] | Activity (Trypanosoma cruzi [2]) [%] | Activity (Trypanosoma cruzi [3]) [%] | IC50 (Trypanosoma cruzi [5]) [µM]
COc1cc([C@H]2O[C@@H](c3ccc(O)c(OC)c3)[C@H](C)[C@@H]2C)ccc1O [NECTANDRIN B] | 47.3 | 48 | 23 | 25 | –
COc1ccc([C@H]2O[C@@H](c3ccc(OC)c(OC)c3)[C@H](C)[C@@H]2C)cc1OC [GALGRAVIN] | 4.4 | 59.9 | 44 | 56.3 | –
COc1ccc([C@H]2O[C@H](c3ccc(OC)c(OC)c3)[C@@H](C)[C@H]2C)cc1OC [GANSCHISANDRINE] | 12.2 | 55.6 | 36.5 | 49.2 | –
COc1cc([C@H]2O[C@@H](c3ccc(OC)c(OC)c3)[C@@H](C)[C@@H]2C)ccc1O [ARISTOLIGNIN] | 34.8 | 47.6 | 34.2 | 46.8 | –
COc1cc([C@H]2O[C@@H](c3ccc(OC)c(OC)c3)[C@H](C)[C@@H]2C)ccc1O [NECTANDRIN A] | 17400 | 18 | 10.2 | 13.5 | –
CN(C)c1ccc(C(=C2C=CC(=[N+](C)C)C=C2)c2ccc(N(C)C)cc2)cc1 [GENTIAN VIOLET] | – | – | – | – | 76

Further lines, with some results ahead:

IC50 (Trypanosoma cruzi [4]) [µM] | SMILES | Activity (Trypanosoma cruzi [1]) [%] | Activity (Trypanosoma cruzi [2]) [%] | Activity (Trypanosoma cruzi [3]) [%] | IC50 (Trypanosoma cruzi [5]) [µM]
2.2 | COc1ccc([C@@H]2O[C@H](c3ccc4c(c3)OCO4)[C@@H](C)[C@H]2C)cc1OC [MACHILIN G] | 94 | 54.8 | 53.6 | –
12.6 | COc1ccc([C@@H]2O[C@H](c3ccc4c(c3)OCO4)[C@@H](C)[C@@H]2C)cc1OC [CALOPIPTIN] | 60.3 | 21.4 | 49.2 | –
